Assay results taken from ChEMBL document CHEMBL1156597, “Structure-activity relationship of kahalalide F synthetic analogues” (J Med Chem, 2008).

Assays:
[1] = Cytotoxicity against human IGROV-ET cells after 48 hrs by SRB assay; type: functional; details: for CC50: read-out: LC50 (the source's name)
Summary of the method: (§1)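 Cells grown in RPMI 1640 with 10% FBS and penicillin/streptomycin at 37 °C and 5% CO₂, trypsinized, then seeded at 5 × 10³/well. After 18 h drug-free attachment, samples in DMSO/EtOH/PBS (0.5:0.5:99) were added for 48 h continuous exposure. Cells were fixed with cold TCA (1 h, 4 °C) and stained with SRB (10 min). Tris-solubilized stain read at 490 nm. Triplicate wells, mean ± SD; GI₅₀ derived.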

[2] = Cytotoxicity against human IGROV cells after 48 hrs by SRB assay; type: functional; details: for CC50: read-out: LC50 (the source's name); summary of the method: as §1
LoVo [3] = test: Cytotoxicity against human LoVo cells after 48 hrs by SRB assay; type: functional; details: for CC50: read-out: LC50 (the source's name)
HT-29 = test: Cytotoxicity against human HT29 cells after 48 hrs by SRB assay; type: functional, cell-based; details: Homo sapiens, HT-29, 48 h; for CC50: read-out: LC50 (the source's name); summary of the method: as §1
SK-MEL-28 = test: Cytotoxicity against human SK-MEL-28 cells after 48 hrs by SRB assay; type: functional, cell-based; details: Homo sapiens, SK-MEL-28, 48 h; for GI50: read-out: GI50; for CC50: read-out: LC50 (the source's name); summary of the method: as §1
PANC-1 = test: Cytotoxicity against human PANC1 cells after 48 hrs by SRB assay; type: functional; details: PANC-1, 48 h; for CC50: read-out: LC50 (the source's name); summary of the method: as §1
LNCaP = test: Cytotoxicity against human LNcaP cells after 48 hrs by SRB assay; type: functional; details: for CC50: read-out: LC50 (the source's name); summary of the method: as §1
K562 = test: Cytotoxicity against human K562 cells after 48 hrs by SRB assay; type: functional; details: K562, 48 h; for CC50: read-out: LC50 (the source's name); summary of the method: as §1
DU-145 = test: Cytotoxicity against human DU145 cells after 48 hrs by SRB assay; type: functional, cell-based; details: Homo sapiens, DU-145, 48 h; for CC50: read-out: LC50 (the source's name); summary of the method: as §1
A549 = test: Cytotoxicity against human A549 cells after 48 hrs by SRB assay; type: functional, cell-based; details: Homo sapiens, A549, 48 h; for GI50: read-out: GI50; summary of the method: as §1
LoVo [4] = test: Cytotoxicity against human doxorubicin resistant LoVo cells after 48 hrs by SRB assay; type: functional; details: for CC50: read-out: LC50 (the source's name); summary of the method: as §1
HeLa = test: Cytotoxicity against human HeLa cells after 48 hrs by SRB assay; type: functional; details: read-out: LC50 (the source's name); summary of the method: as §1
[5] = Cytotoxicity against human HeLa-APL cells after 48 hrs by SRB assay; type: functional; summary of the method: as §1
SK-BR-3 = test: Cytotoxicity against human SKBR3 cells after 48 hrs by SRB assay; type: functional; details: SK-BR-3, 48 h; summary of the method: as §1

Row | SMILES | CC50 [1] | CC50 [2] | GI50 (LoVo [3]) | TGI (LoVo [3]) | CC50 (LoVo [3]) | GI50 (HT-29) | TGI (HT-29) | CC50 (HT-29) | CC50 (SK-MEL-28) | GI50 (PANC-1) | TGI (PANC-1) | CC50 (PANC-1) | GI50 (LNCaP) | TGI (LNCaP) | CC50 (LNCaP) | GI50 (K562) | CC50 (K562) | CC50 (DU-145) | LC50 (A549) | CC50 (LoVo [4]) | other results
1 | C/C=C1\NC(=O)[C@H](Cc2ccccc2)NC(=O)[C@@H](C(C)C)NC(=O)[C@@H]([C@H](C)CC)NC(=O)[C@H](NC(=O)[C@H](NC(=O)[C@H](CCCN)NC(=O)[C@H]2CCCN2C(=O)[C@H](NC(=O)[C@@H](NC(=O)[C@@H](NC(=O)[C@H](NC(=O)Cc2ccc(C(F)(F)F)cc2)C(C)C)[C@@H](C)O)C(C)C)C(C)C)[C@H](C)CC)[C@H](C)OC(=O)[C@H](C(C)C)NC1=O | 524 nM | 1890 nM | 458 nM | 492 nM | 819 nM | 1680 nM | 2300 nM | 2920 nM | 1200 nM | 2170 nM | 2250 nM | 2340 nM | 1630 nM | 3130 nM | 4400 nM | 2230 nM | 2790 nM | 6240 nM | 1100 nM | 1240 nM | GI50 [1]: 675 nM; GI50 ([1]; read-out: GI50): 866 nM; GI50 [2]: 892 nM; GI50 ([2]; read-out: GI50): 1000 nM; TGI (SK-MEL-28): 15900 nM; GI50 (SK-MEL-28): 2800 nM; TGI (K562): 2520 nM; TGI (DU-145): 5500 nM; GI50 (DU-145; read-out: GI50): 5280 nM; TGI (A549): 2150 nM; GI50 (A549): 1840 nM
2 | C/C=C1\NC(=O)[C@H](Cc2c(F)c(F)c(F)c(F)c2F)NC(=O)[C@@H](C(C)C)NC(=O)[C@@H]([C@H](C)CC)NC(=O)[C@H](NC(=O)[C@H](NC(=O)[C@H](CCCN)NC(=O)[C@H]2CCCN2C(=O)[C@H](NC(=O)[C@@H](NC(=O)[C@@H](NC(=O)[C@H](NC(=O)CC[C@@H](C)CC)C(C)C)[C@@H](C)O)C(C)C)C(C)C)[C@H](C)CC)[C@H](C)OC(=O)[C@H](C(C)C)NC1=O | 1150 nM | 1100 nM | 469 nM | 426 nM | 386 nM | 1090 nM | 1740 nM | 256 nM | 1120 nM | 2110 nM | 3420 nM | 2810 nM | 504 nM | 681 nM | 778 nM |  |  | 1000 nM | 1270 nM | 374 nM | TGI [2]: 1740 nM; GI50 ([2]; read-out: GI50): 2070 nM; TGI (SK-MEL-28): 1200 nM; GI50 (SK-MEL-28): 1280 nM; CC50 (HeLa): 1300 nM; GI50 [5]: 1450 nM; LC50 (concentration giving 50% net cell kill) [5]: 983 nM; TGI [5]: 1200 nM; TGI (DU-145): 1170 nM; GI50 (DU-145; read-out: GI50): 1370 nM; TGI (A549): 1530 nM; GI50 (A549): 1850 nM; GI50 (LoVo [4]): 496 nM; TGI (LoVo [4]): 432 nM; TGI (SK-BR-3): 492 nM; GI50 (SK-BR-3; read-out: GI50): 556 nM; CC50 (SK-BR-3; read-out: LC50 (the source's name)): 435 nM
3 | C/C=C1\NC(=O)[C@H](Cc2ccccc2)NC(=O)[C@@H](C(C)C)NC(=O)[C@@H]([C@H](C)CC)NC(=O)[C@H](NC(=O)[C@H](NC(=O)[C@H](CCCN)NC(=O)[C@H]2CCCN2C(=O)[C@H](NC(=O)CCCC(C)C)C(C)C)[C@H](C)CC)[C@H](C)OC(=O)[C@H](C(C)C)NC1=O | 6210 nM | 6040 nM |  |  | 4320 nM |  |  | 7470 nM | 2500 nM | 2920 nM | 2660 nM | 2450 nM | 9850 nM | 9970 nM | 8890 nM | 3480 nM | 3540 nM | 22300 nM | 2870 nM | 5840 nM | TGI (K562): 3510 nM
4 | C/C=C1\NC(=O)[C@H](Cc2ccccc2)NC(=O)[C@@H](C(C)C)NC(=O)[C@@H]([C@H](C)CC)NC(=O)[C@H](NC(=O)[C@H](NC(=O)[C@H](CCC(=O)O)NC(=O)[C@H]2CCCN2C(=O)[C@H](NC(=O)[C@@H](NC(=O)[C@@H](NC(=O)[C@H](NC(=O)CCCC(C)C)C(C)C)[C@@H](C)O)C(C)C)C(C)C)[C@H](C)CC)[C@H](C)OC(=O)[C@H](C(C)C)NC1=O | 3540 nM | 3200 nM | 785 nM | 692 nM | 1350 nM | 2670 nM | 3260 nM | 4000 nM | 1980 nM | 2500 nM | 2540 nM | 2600 nM | 1880 nM | 3130 nM | 4360 nM | 3320 nM | 2900 nM | 10200 nM | 22600 nM | 3590 nM | TGI [1]: 3530 nM; GI50 ([1]; read-out: GI50): 3540 nM; TGI [2]: 2530 nM; GI50 ([2]; read-out: GI50): 1950 nM; TGI (SK-MEL-28): 4980 nM; GI50 (SK-MEL-28): 5890 nM; TGI (K562): 4200 nM; TGI (A549): 8950 nM; GI50 (A549): 1090 nM
5 | C/C=C1\NC(=O)[C@H](Cc2ccccc2)NC(=O)[C@@H](C(C)C)NC(=O)[C@@H]([C@H](C)CC)NC(=O)[C@H](NC(=O)[C@H](NC(=O)[C@H](CCCN)NC(=O)[C@H]2CCCN2C(=O)[C@H](NC(=O)[C@@H](NC(=O)[C@@H](NC(=O)[C@@H](NC(=O)CCCC(C)C)C(C)C)[C@@H](C)O)C(C)C)C(C)C)[C@H](C)CC)[C@H](C)OC(=O)[C@H](C(C)C)NC1=O | 527 nM | 668 nM | 1300 nM | 3250 nM | 2090 nM | 635 nM | 728 nM | 501 nM | 1060 nM | 1510 nM | 1560 nM | 1590 nM | 853 nM | 911 nM | 967 nM |  | 153 nM | 842 nM | 1040 nM | 2880 nM | GI50 [1]: 529 nM; GI50 ([1]; read-out: GI50): 2890 nM; TGI (SK-MEL-28): 1030 nM; GI50 (SK-MEL-28): 1000 nM; CC50 (HeLa): 1020 nM; GI50 [5]: 1040 nM; LC50 (concentration giving 50% net cell kill) [5]: 969 nM; TGI [5]: 1510 nM; GI50 (DU-145): 771 nM; GI50 (DU-145; read-out: GI50): 549 nM; TGI (A549): 1180 nM; GI50 (A549): 1330 nM; GI50 (LoVo [4]): 1760 nM; TGI (LoVo [4]): 2250 nM
6 | C/C=C1\NC(=O)[C@H](Cc2ccccc2)NC(=O)[C@@H](C(C)C)NC(=O)[C@@H]([C@H](C)CC)NC(=O)[C@H](NC(=O)[C@H](NC(=O)[C@H](CCCN)NC(=O)[C@H]2CCCN2C(=O)[C@H](NC(=O)[C@@H](NC(=O)[C@@H](NC(=O)[C@H](NC(=O)CCCCC(C)(F)F)C(C)C)[C@@H](C)O)C(C)C)C(C)C)[C@H](C)CC)[C@H](C)OC(=O)[C@H](C(C)C)NC1=O | 571 nM | 2460 nM | 442 nM | 397 nM | 444 nM | 1960 nM | 2510 nM | 3190 nM | 1300 nM | 2040 nM | 1850 nM | 1690 nM | 1840 nM | 2870 nM | 3730 nM | 2960 nM | 2060 nM | 5480 nM | 1440 nM | 50700 nM | GI50 [1]: 751 nM; GI50 ([1]; read-out: GI50): 987 nM; TGI [2]: 1540 nM; GI50 ([2]; read-out: GI50): 1330 nM; TGI (K562): 2460 nM; TGI (DU-145): 3920 nM; GI50 (DU-145; read-out: GI50): 4520 nM; TGI (A549): 2320 nM; GI50 (A549): 2030 nM
7 | C/C=C1\NC(=O)[C@H](Cc2ccccc2)NC(=O)[C@@H](C(C)C)NC(=O)[C@@H]([C@H](C)CC)NC(=O)[C@H](NC(=O)[C@H](NC(=O)[C@H](CCCN)NC(=O)[C@H]2CCCN2C(=O)[C@H](NC(=O)CCCCCCCCCCCCC)C(C)C)[C@H](C)CC)[C@H](C)OC(=O)[C@H](C(C)C)NC1=O | 5190 nM | 5330 nM |  |  | 3980 nM |  |  | 6890 nM | 1870 nM | 2450 nM | 2400 nM | 2160 nM | 7210 nM | 8100 nM | 8020 nM | 3000 nM | 3390 nM | 17900 nM | 2650 nM | 5370 nM | TGI (K562): 3470 nM
